XiGFP reactiv: X-chromosome reactivation activator; XiGFP mouse fibroblasts, % GFP-positive cells imaging, 3 d; cells co-treated with 5-aza-dC sensitizer; scaled so ellipticine positive control = 100%; activation, % at 7.58 µM; 360,000 tested, 0.055% active; AID 743238;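 active means mean normalized replicate activation at least 10% and every replicate at or above 10%; inconclusive means only one of the two criteria met; inactive means mean below 10% and not all replicates reach 10%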
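System: 68-5-11 XiGFP fibroblast line; Timing: 3 days compound exposure; Compound dosing: one concentration, pinned; Benchmarks: positive control ellipticine, 6 µM final; Buffer or medium: DMEM containing 5-aza-dC.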
TROY NFkB inh: inhibitors of TROY-dependent NF-kB signaling; Q293 LMP1-TROYcd NF-kB luciferase reporter, 4 h; inhibition, % at 10 µM; 360,000 tested, 0.98% active; AID 1347056;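 active means compounds whose plate-normalised and pattern-corrected inhibition of the luciferase reporter signal at the single screening dose is 50% or more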
LGR2 antag: blocks bursicon-induced cAMP signaling via Drosophila LGR2; inhibition, % at 9.99 µM; HEK293 LGR2, CRE-luciferase, bursicon-stimulated, 4 h; 380,000 tested, 0.35% active;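 active means drop in luminescence signal, shown as inhibition above about 50% in the replicate tests, limit read from the data, passing the limit was not always enough; inconclusive means probably only some replicates passing the limit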;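 further: agonist challenge used bursicon conditioned medium at about half maximal strength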
CaV13 FRET inh: Disruptors of the CACNA1D IQ motif to Ca2+-dependent inactivation inhibitor domain association, primary screening, Förster resonance energy transfer in intact living …. inhibition, % at 12.3 µM. 340,000 tested, 0.098% active. HEK cells, CFP/YFP FRET ICDI-IQ, plate reader, 10 min; percent FRET-ratio fall versus neutral wells;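 active means mean replicate inhibition of at least 30% and at least 1% of replicates passing that level; inconclusive means only one of the two criteria is met; inactive means neither criterion is met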
TWEAK-Fn14 inh: TWEAK-Fn14 signaling inhibition; 360,000 tested, 2% active; AID 1159606; inhibition, % at 10 µM; TWEAK-stimulated Fn14 reporter cells, luciferase luminescence, 8 h; in the data active means inhibition above about 50%
Numbers stand for hits; n = inactive; u = inconclusive; x = not tested or not shown; ! = not confirmed by another sample. The list is not random: actives were taken first. Their share in the collection is about 2%.

SMILES	XiGFP reactiv	TROY NFkB inh	LGR2 antag	CaV13 FRET inh	TWEAK-Fn14 inh
O=C(C=Cc1ccccn1)c1ccccc1	n	n	u	n	82
CCCNC(=O)C[C@H]1C[C@H]2c3cc(N(C)C)ccc3O[C@H]2[C@@H](CO)O1	n	x	n	x	x
CCS(=O)(=O)N1CCN(c2ccc([N+](=O)[O-])c(NCc3ccccc3)c2)CC1	x	n	x	n	n
O=C(C[C@H]1C[C@H]2c3cc(NC(=O)C4CCOCC4)ccc3O[C@H]2[C@H](CO)O1)NCCN1CCCCC1	n	x	n	x	x
CCn1c(NC(=O)Nc2ccccc2OC)nc2ccccc21	x	x	x	x	62
Nn1c(SCC(=O)Nc2ccc(S(N)(=O)=O)cc2)nnc1-c1ccco1	n	57	n	n	n
CCCCCCc1cc2cc(S(=O)(=O)c3ccc(C)cc3)c(=O)oc2cc1O	n	51	n	x	n
O=C(Nc1ccc(C(F)(F)F)cc1)N[C@@H]1C=C[C@H](CC(=O)N2CCCCC2)O[C@H]1CO	n	x	n	x	x
CN1C(=O)c2cc(NC(=O)Cc3cccs3)ccc2OC[C@@H]2O[C@H](CC(=O)N[C@@H]3CCN(Cc4ccccc4)C3)CC[C@H]21	n	x	n	x	x
CC[C@H](C)Cc1cn([C@@H](CCCCNC(=O)OC(C)(C)C)C(=O)NCCCCCCCCCCC(=O)N2CCN(C(=O)OC(C)(C)C)CC2)nn1	n	n	x	n	59
CN(C)CC(C)(C)CNS(=O)(=O)c1ccc(Cl)c(Cl)c1	n	52!	n	n	n
Cc1cc(S(=O)(=O)c2ccc(Cl)cc2)nc(S(=O)(=O)c2ccc(Cl)cc2)c1C#N	n	57	n	n	77
COc1ccc(-c2nc(-c3cccs3)no2)cc1	x	58.3	80.6	n	86.1
C[C@H](CO)N1C[C@H](C)[C@H](CN(C)CC2CC2)Oc2cc(C#Cc3ccc(F)cc3)ccc2S1(=O)=O	n	x	n	x	x
C[C@H]1CCCCO[C@H](CN(C)Cc2ccc(C(F)(F)F)cc2)[C@@H](C)CN([C@@H](C)CO)C(=O)c2cc(NS(=O)(=O)c3ccccc3)ccc2O1	n	x	n	x	x
CC(=O)c1ccc(C(=O)Nc2sc3c(c2C(N)=O)CCN(Cc2ccccc2)C3)cc1	39	n	n	n	n
COc1ccccc1C(=O)Nc1nc(-c2ccc(S(=O)(=O)N3CCOCC3)cc2)cs1	x	64.7	x	n	106.8
Cc1cc(O)c(C(C)C)cc1NC(=O)Nc1ccc([N+](=O)[O-])cc1	n	n	x	n	n
O=C(C[C@H]1CC[C@H](NC(=O)C2CCC2)[C@@H](CO)O1)NC1CCC1	n	x	n	x	x
CCOC(=O)c1sc(NC(=O)CSc2nc(C)cc(C)n2)c(C#N)c1C	x	n	x	x	n
CCOC(=O)Cc1csc(NC(=S)NC(=O)c2cc(OC)c(OC)c(OC)c2)n1	n	n	n	n	n
Brc1ccc(NC2=Nc3ccccc3CC2)cc1	x	n	x	n	n
COCC(=O)N(C)C[C@H]1Oc2cc(C3=CCCC3)ccc2S(=O)(=O)N([C@H](C)CO)C[C@H]1C	n	x	n	x	x
COc1ccc(CCN(C(=O)c2ccc(F)cc2)C2=CC3CCC(C2)N3C)cc1OC (configuration not stated)	x	n	x	n	68.4
Cc1cccc(Nc2nnc(SCC(=O)Nc3cccc(S(=O)(=O)N4CCCCC4)c3)s2)c1	n	n	n	n	59.7
SMILES	XiGFP reactiv	TROY NFkB inh	LGR2 antag	CaV13 FRET inh	TWEAK-Fn14 inh
Cc1ccc(OCc2nc(-c3ccccn3)n[nH]2)cc1	x	n	x	n	n
CCOc1ccc(N=C(C)C2=C(O)c3ccccc3C2=O)cc1	n	n	x	n	n
CCCOC(c1ccccc1)(c1ccc(C(F)(F)F)cc1)C(Oc1nc(C)cc(C)n1)C(=O)O (configuration not stated)	n	n	n	n	61
Brc1ccc(-c2nc(-c3ccccn3)no2)o1	x	56	75	n	91
NC(=S)n1[nH]c(-c2ccc([N+](=O)[O-])cc2)c(N=Nc2ccc(Cl)cc2)c1=O	x	53	x	x	54
Cc1ccc(C)c(-c2cc(C(=O)Nc3sc(C)c(C)c3C(N)=O)c3ccccc3n2)c1	x	72	u	n	66
Cc1ccc(NC(=O)Nc2cccc([N+](=O)[O-])c2)cc1F	n	n	n	n	78.5
Cc1nn(Cc2ccc(Cl)c(Cl)c2)c(C)c1NC(=O)c1sc2ccccc2c1Cl	x	n	x	n	58
CC(=O)N1[C@H](CO)[C@H](c2ccc(C3=CCCC3)cc2)C12CN(C(=O)C1CC1)C2	n	x	n	x	x
O=C(CN1CCN(S(=O)(=O)c2ccccc2C(F)(F)F)CC1)NCc1cccs1	n	n	n	n	n
COc1cc(/C=C/C(=O)OCC(=O)Nc2ccccc2Sc2ccc(Cl)cc2)ccc1O	n	52	n	n	n
C[n+]1c(-c2ccccc2)cc2c(=Cc3ccccc3)c3ccccc3n21	n	n	u	n	74
Cc1ccc2[nH]nc(C(=O)N3CCCC(C(=O)c4ccc(Cl)cc4)C3)c2c1 (configuration not stated)	n	n	n	n	59
COc1cccc(/C=C2\CCc3ccccc3C2=O)c1	n	n	n	n	61
CCn1cc(C(=O)NCc2cccc(F)c2)c(=O)c2cc(F)c(N3CCN(C(=O)c4ccco4)CC3)cc21	x	n	x	n	52
O=C(CSc1nccn(-c2ccc3c(c2)OCCO3)c1=O)Nc1ccccc1	n	66.2	n	n	62.4
O=C(NCCNC(=O)c1ccco1)c1cccc(F)c1	x	51.7	x	x	n
COC(=O)C1CCN(C(=O)COC(=O)c2ccc(OC)c(S(=O)(=O)N3CCCc4ccccc43)c2)CC1	n	n	n	n	51
c1ccc(Nc2nnc(-c3ccc4c(c3)OCO4)o2)cc1	n	x	92	n	x
O=C(COC(=O)c1ccc2ccccc2n1)Nc1cccc(S(=O)(=O)NC2=NCCCCC2)c1	n	n	n	n	n
O=C(Nc1ccc2c(c1)OCO2)N[C@H]1C=C[C@@H](CC(=O)N2CCN(c3ccccc3)CC2)O[C@H]1CO	n	x	n	x	x
COC(=O)c1cc2ccccc2c(=O)s1	x	x	x	x	85
O=C(NCc1ccccc1)C1=C[C@H](c2csc3ccccc23)C[C@H](OCc2ccc(CO)cc2)O1	n	n	n	n	n
COCC(=O)Nc1ccc2c(c1)OC[C@@H](C)N(C(=O)c1ccncc1)C[C@@H](C)[C@H](OC)CN(C)C2=O	n	x	n	x	x
COc1cccc(C(=O)Nc2ccc(C(=O)NCC3CCCO3)cc2)c1 (configuration not stated)	n	n	n	n	n
Nc1ccccc1C=C1Cc2ccccc2C1=O	n	n	n	n	n
C[C@@H]1CN([C@H](C)CO)C(=O)c2cc(C#CCN(C)C)cnc2O[C@@H]1CN(C)C(=O)c1cnccn1	n	x	n	x	x

Source: PubChem BioAssay (several laboratories)
